Screening data from PubChem.
M5 ag – agonists of human muscarinic M5 receptor (CHRM5); P08912; CHO-K1 hM5 cells, Fluo-8 calcium fluorescence; 0% DMSO wells, 100% maximal acetylcholine response; activation, % at 3 µM; 0.19% of 360,000 active;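 active = activation above the run's mean over test compounds plus 3 SD, cut at about 23% in these data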;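 also: signal is peak over basal fluorescence ratio across the kinetic read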
M5 antag – blocks acetylcholine activation of human M5 receptor; AID 624040; inhibition, % at 3 µM; 0.59% of 360,000 active; CHO-hM5 cells, Fluo-8 calcium fluorescence, ACh EC80; P08912;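 active = inhibition above a per-plate cutoff, the mean of that plate's test compounds plus 3 SD, cut at about 27% in these data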;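 also: 0% = acetylcholine EC80 with DMSO and 100% = DMSO without agonist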
M4 ag – agonists of human muscarinic M4 receptor (CHRM4); activation, % at 3 µM; P08173; CHO-K1 hM4/Gqi5, Fluo-8 calcium fluorescence; vehicle 0%, full acetylcholine response 100%; 0.14% of 360,000 active;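 active = activation above the run mean over all test wells plus 3 SD, cut at about 32% in these data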;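 also: peak over basal fluorescence ratio per well then scaled between controls; 0% = DMSO wells and 100% = acetylcholine at EC100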
Target sequence (P08173 whole entry, looked up): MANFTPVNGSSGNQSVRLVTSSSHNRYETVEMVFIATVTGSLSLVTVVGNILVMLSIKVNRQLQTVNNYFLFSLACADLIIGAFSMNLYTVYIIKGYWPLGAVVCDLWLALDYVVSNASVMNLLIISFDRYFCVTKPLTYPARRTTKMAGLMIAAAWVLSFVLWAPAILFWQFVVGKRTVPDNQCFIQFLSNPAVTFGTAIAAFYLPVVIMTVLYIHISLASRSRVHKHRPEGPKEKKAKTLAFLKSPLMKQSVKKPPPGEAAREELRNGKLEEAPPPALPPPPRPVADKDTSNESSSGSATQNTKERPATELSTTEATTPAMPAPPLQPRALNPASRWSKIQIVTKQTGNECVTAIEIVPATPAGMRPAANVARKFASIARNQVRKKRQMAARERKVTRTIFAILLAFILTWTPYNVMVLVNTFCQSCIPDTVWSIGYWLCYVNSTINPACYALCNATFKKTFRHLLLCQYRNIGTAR
CHRM4 PAM – CHRM4 positive allosteric modulation. 0.4% of 360,000 active. activation, % at 3 µM. P08173. CHO-K1 hM4/Gqi5, Fluo-8 calcium fluorescence, ACh EC20; 0% = ACh EC20, 100% = maximal ACh;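 active = activation above its plate's cutoff, the mean activation of sample wells plus 3 SD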
M4 antag – blocks acetylcholine activation of human M4 receptor; CHO-hM4 cells, ACh EC80, Fluo-8 calcium fluorescence; inhibition, % at 3 µM; 0.73% of 360,000 active; AID 624125;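 active = inhibition above its plate's cutoff, the mean inhibition of sample wells plus 3 SD, cut at about 27% in these data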;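 also: 0% = acetylcholine EC80 with DMSO and 100% = DMSO without agonist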
M5 PAM – potentiates acetylcholine response at human M5 receptor | CHO-K1 hM5, Fluo-8 calcium, ACh EC20 PAM; 0% = ACh EC20, 100% = ACh EC100 | P08912 | activation, % at 3 µM | AID 624038 | 0.3% of 360,000 active;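 active = activation above the run cutoff, the mean activation of all test compounds plus 3 SD, cut at about 18% in these data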
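system = human M5 receptor in CHO-K1 cells | compound = one concentration, 3 µM final (nominal) | schedule = Post-acetylcholine fluorescence recording 140 s | signal = Fluo-8 calcium dye fluorescence, kinetic read | benchmarks = low control EC20 acetylcholine (0%), high control EC100 acetylcholine (100%) | repeats = singlicate, one well per test compound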
* = called active by the depositor. Only some compounds are listed: those with a hit (about 1.9% of all), similar ones and a draw of the others.

SMILES	M5 ag	M5 antag	M4 ag	CHRM4 PAM	M4 antag	M5 PAM
CCCN1C(=O)/C(=C/c2c(N3CCNC(=O)C3CC(=O)OCC)nc3c(C)cccn3c2=O)SC1=S (stereo unspecified)	25*	22	12	-10	13	-24
Cn1c(CC(=O)Nc2ccc(Cl)c(Cl)c2)n[nH]c1=S	4	-1	4	10	0	12
CCOC(=O)N1CCC(N2CCN(c3cc(C)ccc3C)CC2)CC1	-7	55*	8	-20	15	-16
O=C1CCCN1CCCNc1nc(NCc2ccccc2)nc2ccsc12	85*	90*	145*	-15	96*	-22
O=C(CCN1C(=O)S/C(=C/c2ccc(F)cc2)C1=O)Nc1ccc(O)c(C(=O)O)c1	-3	4	1	-1	10	-4
O=C(NCc1ccco1)Nc1nnc([C@H]2C[C@H](O)[C@@H](CO)O2)s1	2	1	-1	-2	2	-2
Cc1ccc(NC(=O)CSc2ccccc2NC(=O)c2ccccc2Cl)cc1Cl	0	-3	0	-4	2	3
COc1cc(/C=N\NC(=O)CC(=O)NCCc2ccccc2)ccc1O	-2	-1	1	-1	-8	-5
N#CCC(=O)N1CCN(C(c2ccccc2)c2ccccc2)CC1	-16	12	-1	-8	5	-7
Cc1csc2ncnc(N3CCN(C(=S)Nc4ccc(C(F)(F)F)cc4)CC3)c12	-1	16	12	-10	8	-28
CC1CCCN(c2ccc(C(=O)OCn3nnc4ccccc4c3=O)cc2[N+](=O)[O-])C1 (stereo unspecified)	0	7	1	0	4	-1
COc1cc(NC(C)CCCN)c2ncccc2c1Oc1ccccc1 (stereo unspecified)	0	22	1	2	8	25*
Nc1nnnn1N=C1CCCCC1	-1	7	1	-1	-9	29*
O=C(CN1CCc2ccccc2C1)Nc1ccc(OC(F)(F)F)cc1	-7	18	-1	-16	82*	-20
O=C(NCc1ccccc1)C(=O)Nc1nc(C23CC4CC(CC(C4)C2)C3)cs1	0	2	-1	-8	26	-4
Cc1cc(C(=O)CSc2nc3ccccc3[nH]2)c(C)n1Cc1ccco1	7	27*	19	-26	12	-17
Cc1ccc(C(=O)N2CCN(c3ncccn3)CC2)c(C)c1	1	6	3	2	4	0
CCn1cnc2c1c(=O)[nH]c(=O)n2Cc1ccccc1	-2	-1	1	3	-13	3
Cc1sc2ncnc(N3CCC(C(=O)Nc4ccc(C#N)cc4)CC3)c2c1C	3	0	3	24*	1	1
COc1cccc(CNC(=O)C(C)n2ccc3cc(S(=O)(=O)N4CCCCCC4)ccc32)c1 (stereo unspecified)	-1	4	3	-11	4	-3
Cc1sc2nc(CN(Cc3cccs3)C(=O)NC3CCCCC3)[nH]c(=O)c2c1C	-1	-3	1	0	-15	29*
Cc1cc(C)n(-c2ncc3c(n2)N(CCO)CCOC3=O)n1	-3	20	7	-5	4	-11
Cc1cc(-c2nnc(SCC(=O)Nc3ccc(C)c(C)c3)n2N)n[nH]1	-2	-18	1	1	8	21*
COc1cc(OC)c(OC)cc1/C=C1\Oc2cc(OCC(=O)N3Cc4ccccc4C[C@H]3C(=O)O)ccc2C1=O	5	8	12	4	5	-2
S=C(NCCc1ccc(Cl)cc1)Nc1ccc(Cl)cc1Cl	-2	35*	7	-16	9	-18
SMILES	M5 ag	M5 antag	M4 ag	CHRM4 PAM	M4 antag	M5 PAM
CN1CCc2c(c3ccccc3n2Cc2ccccc2)C1	-2	42*	1	-17	57*	-19
Cc1cnc(CNC(=O)c2ccc3sc([C@@H]4O[C@H](CO)[C@H](O)[C@H](O)[C@H]4O)nc3c2)cn1	-1	2	0	-3	7	-2
O=C(CSc1nnc(NC2CC2)s1)c1ccc[nH]1	1	8	2	-5	5	2
CCN1CCN(C2=CC3=CC(=C(C#N)C#N)CCC3CC2)CC1 (stereo unspecified)	222*	59*	270*	-29	58*	-36
O=C(NCc1ccc2c(c1)OCO2)c1cc2ccccc2o1	-6	1	0	5	6	30*
COc1ccc2c(c1)N(C[C@H](C)CN(C)C)c1ccccc1S2	0	60*	9	-17	54*	-19
CN1CCN(C(c2cccc(Cl)c2)c2ccccc2Cl)CC1 (stereo unspecified)	-4	87*	3	-16	64*	-18
C=C1C(=O)C23C(O)C1CCC2C12CCCC(C)(COC(C)=O)C1C(O)C3(O)OC2 (stereo unspecified)	4	11	3	-7	42*	-5
CCCCn1c(N)c(N(CCOC)C(=O)C2CCN(S(=O)(=O)c3ccc(C)cc3)CC2)c(=O)[nH]c1=O	-5	1	0	7	-10	4
c1cncc(CSc2ccc(-c3ccc4c(c3)OCO4)nn2)c1	1	12	6	-10	1	-3
Cc1ccc(OC(=O)c2ccc([N+](=O)[O-])cc2Cl)cn1	2	2	14	1	-7	-1
Cc1ccc(S(=O)(=O)NNC(=O)CC#N)cc1	0	-15	1	15	-6	21*
O=C(Cn1ncc2c([nH]c3ccccc32)c1=O)NCCc1ccccc1	0	-5	1	19*	0	12
CN1CCN(C(=O)c2ccc(-c3ccc(F)c(F)c3)c3ccoc23)CC1	-2	3	2	8	-1	-3
CC1CN(C(=O)c2ccc(S(=O)(=O)Nc3cccc(C(F)(F)F)c3)cc2)CC(C)O1 (stereo unspecified)	28*	3	12	-2	-11	-4
